High-throughput results as filed in PubChem BioAssay.
Hsp70 activator – switches on Hsp70 transcription. 0.04% of 200,000 active. AID 1203. activation, % at 10 µM. HeLa Hsp70 promoter luciferase reporter, luminescence; scaled: vehicle 0, proteasome-inhibitor control 100%;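 active means activation above the mean across all tested compounds plus 3 SD, cutoff set per campaign, cut at about 5.5% in these data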
HSF-1 act – increases HSF-1 driven luciferase reporter signal; NIH3T3-HGL HSF-1 luciferase reporter, MG132, 8 h; 100% = twice DMSO control signal; activation, % at 9 µM; 1.7% of 300,000 active; AID 504408;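 active means mean replicate activation of at least 50% with a set share of replicates each reaching 50%; inconclusive means only one of those two conditions met; inactive means mean below 50% and too few replicates reaching it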
HSF1 inh – HSF1 inhibition; NIH3T3-HGL HSE-luciferase, MG132-induced, luminescence 8 h; stronger effect = lower value; activity change, negative = inhibition, % at 7.5 µM (by protocol); 0.77% of 300,000 active; AID 2098;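 active means more than half of replicate wells show activity change below -50%, luminescence cut by over half; inconclusive means some wells, but at most half, below -50%; inactive means no replicate well below -50%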;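 further: luciferase reports HSF-1 transcriptional activity via heat shock element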
Rad51 HR inh – Rad51 (human) homologous recombination inhibition | Q06609 | hRad51 DNA strand exchange, fluorescence dequenching | inhibition, % at 10 µM | 0.085% of 200,000 active | AID 1385;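 active means inhibition above 40% at the single screening dose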
Target sequence (Q06609 whole entry, looked up): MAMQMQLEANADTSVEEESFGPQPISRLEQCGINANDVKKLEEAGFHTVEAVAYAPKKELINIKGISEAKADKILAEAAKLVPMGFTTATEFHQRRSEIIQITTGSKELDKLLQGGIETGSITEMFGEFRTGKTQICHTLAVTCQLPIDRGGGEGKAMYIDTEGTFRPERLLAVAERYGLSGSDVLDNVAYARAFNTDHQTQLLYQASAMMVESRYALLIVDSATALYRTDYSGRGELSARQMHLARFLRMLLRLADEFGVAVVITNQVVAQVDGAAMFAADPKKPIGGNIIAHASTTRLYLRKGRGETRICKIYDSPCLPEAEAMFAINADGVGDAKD
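material = hRad51 filaments on single-stranded DNA | timing = filaments 15 min 37 °C, then compound 30 min | signal = FRET fluorescence dequenching, excitation 485 nm, emission 520 nm | benchmarks = control wells and blank wells on each plate | evaluation = percent inhibition relative to plate controls and blanks | compound = 10 µM final, single point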
HSV augment – HSV replication enhancement; 0.005% of 220,000 active; maximum fold increase; HSV replication augmentation in cells, fold increase; in the data active means maximum fold increase above about 1.5; inconclusive means no clear call, values can overlap the other calls; tested in PC3 cells
MDM2 E3 inh – blocks human Mdm2 ubiquitin ligase activity. Q00987. cell-based MDM2 ubiquitination luciferase reporter, 2 h; 0 = plate control, 100 = twice control, blank-subtracted. signal enhancement, % at 5 µM. 0.11% of 210,000 active;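 active means signal enhancement of 30% or more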;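 further: luminescence tracks abundance of the self-degrading MDM2-luciferase fusion protein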
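Buffer or medium: Cells held in DMEM | Assay system: Stable mammalian line carrying autodegrading MDM2–luciferase fusion reporter | Quantity: 2000 cells/well | Times: 4 h settle plus 2 h compound, 37 °C | Doses: One concentration, 5 µM, with 0.2% DMSO | Technique: Luminescence with SteadyLite reagent, 15 min at room temperature | Benchmarks: Plate controls and plate blanks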
Numbers stand for hits; 0 = inactive; ? = inconclusive; - = no result shown. Hits are enriched below; roughly 2.6% of the tested compounds scored in any of these assays.

SMILES	Hsp70 activator	HSF-1 act	HSF1 inh	Rad51 HR inh	HSV augment	MDM2 E3 inh
COc1ccccc1-c1cc(C(F)(F)F)nc(N2CCCCC2)n1	0	0	0	0	0	0
COc1cccc(C(=O)Nc2ccc(C(=O)NCC3CCCO3)cc2)c1 (configuration not stated)	-	0	0	-	-	-
Cc1ccccc1OCCSCc1nc2ccccc2[nH]1	0	0	0	0	0	0
CC1CCCCC1NC(=O)C1CCCN(S(=O)(=O)c2ccc(-n3cnnn3)cc2)C1 (configuration not stated)	-	0	0	-	-	-
CN(C(=O)CCNC(=O)Cn1cnc2ccccc2c1=O)c1ccccc1F	-	0	-89.5	-	-	-
Cc1ccc(NC(=O)n2ncc3c(C)cccc32)c(C)c1	-	56.7	0	-	-	-
Cc1ccc(NC(=O)c2cccc3cccnc23)cc1	-	0	0	-	-	-
Cc1ccccc1-c1nc2sc3c(c2c(=O)o1)CCC3	0	0	0	0	0	0
COCC(C)NC(=O)CSc1nc2ccccc2n1CCc1ccccc1 (configuration not stated)	0	0	0	0	0	0
Cc1ccc(C(=O)Nc2ncc(C)s2)o1	0	0	0	0	0	0
COc1ccc(C(=O)n2nc(C)cc2Nc2ccccc2)cc1	0	52	0	0	0	0
NC(=O)c1ccc(C(F)(F)F)n(Cc2cccc(Cl)c2)c1=O	0	64.4	0	0	0	0
O=[N+]([O-])/C(C(=C(Cl)Cl)N1CCOCC1)=C1\NCCO1	0	0	0	0	0	0
O=C(COc1ccccc1)N/N=C/c1ccc(O[C@@H]2O[C@H](CO)[C@@H](O)[C@H](O)[C@H]2O)cc1	0	0	0	0	0	0
O=C(NCCN1CCN(c2ccc([N+](=O)[O-])cc2)CC1)NCc1ccccc1	-	0	0	-	-	-
Clc1ccccc1-c1nc(-c2ccncc2)no1	-	0	0	0	0	0
Cc1nc(-c2cc(-c3ccc(Cl)cc3)no2)cs1	-	70.8	0	-	-	-
NC(=O)c1ccc(NC(=O)CC23CC4CC(CC(Br)(C4)C2)C3)cc1	-	76	0	-	-	-
CC1(C)Cc2nc3[nH]c(=S)n(-c4ccccc4)c(=O)c3cc2CO1	0	0	-62	0	0	-
CC(OC(=O)c1ccc(Cl)c(S(N)(=O)=O)c1)C(=O)NCc1ccc2c(c1)OCO2 (configuration not stated)	-	0	0	-	-	-
O=C(c1ccc2c(=O)n(C3CCCC3)c(=S)[nH]c2c1)N1CCc2ccccc21	0	91	0	0	0	0
CC(=O)N/C(=C\c1ccccc1)C(=O)OCC(=O)N(CC(C)C)c1c(N)n(Cc2ccccc2)c(=O)[nH]c1=O	-	0	0	-	-	-
COc1ccc(-c2nnn(Cc3ccccc3F)n2)cc1	0	0	0	0	0	0
CCCNC(=O)NC1C(NC(=O)NCCC)N(C)C(=O)N1C (configuration not stated)	0	0	-57.0	0	0	0
Cc1cccc(NC(=O)/C=C/c2ccc(Cl)cc2)n1	0	67	0	0	0	0
SMILES	Hsp70 activator	HSF-1 act	HSF1 inh	Rad51 HR inh	HSV augment	MDM2 E3 inh
CCCOc1ccc(/C=N/Nc2ccccc2[N+](=O)[O-])c(O)c1	0	0	-68.9	0	0	0
COc1ccccc1NC(=O)CSc1nc2n[nH]c(C)c2c(=N)n1-c1ccccc1Cl	0	60	0	0	0	0
COc1ccccc1NC(=O)c1ccc(N2CC3CC(C2)c2cccc(=O)n2C3)c(NC(=O)c2ccncc2)c1 (configuration not stated)	-	0	-56.8	-	-	-
Cc1occc1C(=O)Nc1cc(C(F)(F)F)ccc1Cl	0	0	-65.3	0	0	0
CCCc1nnc(NC(=O)c2nc(S(=O)(=O)Cc3cccc(C)c3)ncc2Cl)s1	-	0	-59.7	-	-	-
Cc1ccc(C(=O)NCC(C)NC(=O)c2ccc(C)c([N+](=O)[O-])c2)cc1[N+](=O)[O-] (configuration not stated)	-	87.7	0	-	-	-
COc1cc2c(cc1OC)CN(c1ccc(C(F)(F)F)cn1)CC2	-	102.1	0	-	-	-
Cc1ccc(C(=O)/C=C\Nc2ccc(C)c(C)c2)cc1	0	56	0	0	0	0
Cc1ccc(NC(=O)CSc2nc(=O)n(CCCN3CCOCC3)c3c2CCCC3)cc1	-	0	0	-	-	-
O=C1CC(C(=O)N2CCc3ccccc32)CN1c1ccccc1 (configuration not stated)	-	0	0	-	-	-
CCn1nc(C)c(CN2CCC(Oc3ccc(C(=O)N4CCCC4)cc3)CC2)c1C	-	0	0	-	-	-
Cc1ccc(O)c(NC(=O)CSc2ccc(Cl)cc2)c1	0	162	0	0	0	0
O=C(NNC(=O)c1cc(Cl)nc2ccccc12)c1ccccc1F	-	0	0	-	-	-
COc1ccc(-c2[nH]ncc2CN2CCN(C3CCCCC3)C(=O)C2)cc1F	0	56.3	0	0	0	0
Cc1ccccc1N1CCN(S(=O)(=O)Cc2ccccc2)CC1	-	52	0	-	-	-
O=C(COC(=O)c1ccccc1-n1cnnn1)c1ccc(F)c(F)c1	-	0	0	-	-	-
Nc1ccc(Sc2cnn(-c3ccccc3)c(=O)c2Cl)cc1	0	57.3	0	0	0	0
CC1Oc2ccccc2N(CC(=O)NCc2ccccc2)C1=O (configuration not stated)	0	0	-88	0	0	0
Oc1ccc(/C=N/Nc2ncc(Br)cn2)c(O)c1	0	79.1	0	0	0	0
CCOC(=O)c1c(NC(=O)CSc2nc3ccccc3c(=O)n2-c2ccccc2)sc(C(C)=O)c1C	0	0	0	0	0	0
Cc1ccccc1NC(=S)NC1CCN(Cc2ccccc2)CC1	0	0	0	-	0	-
CC(C)(C)c1ccc(/C=C2\SC(=O)N(CCNC(=O)c3cccc(S(=O)(=O)N4CCOCC4)c3)C2=O)cc1	0	0	-63.0	0	0	0
CN1CCN(S(=O)(=O)c2ccc(NC(=S)NC(=O)C(C)(C)C)cc2)CC1	0	-	-	0	0	0
CCOc1ccc(-c2cn(-c3ccccc3OC)c(=S)[nH]2)cc1	-	0	0	-	-	-
N#CCc1ccc(OC(=O)c2cccnc2Cl)cc1	-	0	0	-	-	-
SMILES	Hsp70 activator	HSF-1 act	HSF1 inh	Rad51 HR inh	HSV augment	MDM2 E3 inh
CC(C)c1ccc(NC2=CC(=O)CC(C)(C)C2)cc1	-	0	0	-	-	-
COc1cccc(OC)c1C(=O)Nc1ccccc1C(=O)N1CCCC1	-	0	0	-	-	-
O=C(/C=C/c1ccc(-c2ccccc2)o1)c1ccccc1	0	72	0	-	0	0
COc1cccc(OCc2ccc(Cl)cc2)c1C#N	-	61	0	0	0	0
Cc1ccc(SCCCn2cncn2)cc1	0	0	-71	0	0	0
Cc1ccc(Sc2cnn(-c3ccccc3)c(=O)c2Cl)cc1	0	0	0	0	0	0
O=C(c1ccco1)N1CCN(Cc2nnc(-c3cccc(Cl)c3)o2)CC1	-	0	0	-	-	-
Cc1ccc(NC(=O)CSc2ncnc3ccccc23)cc1S(=O)(=O)N1CCCCCC1	0	0	0	0	0	0
CC#CC(=O)N1CCCC(Cc2cccc(OC)c2)(C(=O)OCC)C1 (configuration not stated)	-	0	0	-	-	-
O=C(NCc1ccccn1)c1cc(-c2ccc(-c3ccccc3)cc2)nc2ccccc12	0	84	0	0	0	0
CCc1nnc(NC(=O)C2Cc3ccccc3CN2S(=O)(=O)c2ccc(C)cc2)s1 (configuration not stated)	0	57.5	0	0	0	0
CCOc1cc(CNc2ccc3c(c2)OCCO3)cc(Br)c1OC	0	0	0	0	0	0
CCN(CC)Cc1c(C(=O)N/N=C/c2cccc(OCc3cccc(Cl)c3)c2)nnn1-c1nonc1N	-	57.3	0	-	-	-
C=CCNC(=O)c1ccc2nc(Cc3ccc(OC)cc3)oc2c1	-	78	0	-	-	-
Cc1ccc(S(=O)(=O)N2C(=O)[C@@H]3Cc4ccccc4CN3C2=O)cc1	-	0	0	-	-	-
O=C(O)C1C2C=CC(C2)C1C(=O)Nc1ccc2c(c1)OCCO2 (configuration not stated)	0	0	-57	0	0	0
